How the values were obtained:
[1] = Selectivity index, ratio of Ki for dopamine D1 receptor to Ki for rat dopamine D2short receptor
D(2) dopamine receptor [2] = molecular target: T1, D(2) dopamine receptor (Rattus norvegicus, UniProt P61169); assay: Displacement of [3H]raclopride from rat dopamine D2short receptor expressed in CHO-K1 cells by liquid scintillation counting; format: cell-based
D(2) dopamine receptor [3] = molecular target: T1, D(2) dopamine receptor; assay: Agonist activity at rat dopamine D2short receptor expressed in CHO-K1 cells assessed as stimulation of [35S]GTPgammaS binding by liquid scintillation counting; format: functional, cell-based
[4] = molecular target: D(2) dopamine receptor (Rattus norvegicus) (UniProt P61169); assay: Agonist activity at rat dopamine D2short receptor expressed in CHO-K1 cells assessed as stimulation of [35S]GTPgammaS binding by liquid scintillation counting relative to dopamine; format: functional, cell-based
Sequence of D(2) dopamine receptor (Rattus norvegicus) (P61169 whole entry): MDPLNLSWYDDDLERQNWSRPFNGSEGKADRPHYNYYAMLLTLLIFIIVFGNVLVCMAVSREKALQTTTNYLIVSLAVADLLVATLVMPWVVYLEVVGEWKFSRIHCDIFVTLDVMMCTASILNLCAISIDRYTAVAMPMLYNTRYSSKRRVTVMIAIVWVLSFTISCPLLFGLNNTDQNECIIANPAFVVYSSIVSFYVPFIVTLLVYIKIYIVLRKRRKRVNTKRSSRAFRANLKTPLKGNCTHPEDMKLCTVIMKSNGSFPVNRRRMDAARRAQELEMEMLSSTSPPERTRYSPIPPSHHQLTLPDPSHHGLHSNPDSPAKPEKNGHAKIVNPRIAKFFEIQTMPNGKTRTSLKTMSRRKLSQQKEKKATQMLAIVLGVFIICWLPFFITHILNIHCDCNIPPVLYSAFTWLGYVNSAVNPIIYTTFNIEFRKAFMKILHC
Procedure, shortened: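 Membranes from CHO-K1 cells stably expressing the receptor were prepared by sonication in Tris buffer (pH 7.4, with NaCl, KCl, MgCl2 and EDTA). They were incubated with 0.2 nM [35S]GTPγS, 10 µM GDP and a compound concentration series for 90 min at 25 °C. Samples were filtered on GF/B and washed with ice-cold phosphate buffer before scintillation counting. Curves were fitted by non-linear regression. Means ± SEM come from ≥2 independent experiments, each in duplicate.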

D(1A) dopamine receptor = D(1A) dopamine receptor (Homo sapiens, UniProt P21728); assay: Displacement of [3H]SCH23390 from dopamine D1 receptor expressed in Ltk deficient fibroblast cells by liquid scintillation counting; format: cell-based
Sequence of D(1A) dopamine receptor (P21728 whole entry): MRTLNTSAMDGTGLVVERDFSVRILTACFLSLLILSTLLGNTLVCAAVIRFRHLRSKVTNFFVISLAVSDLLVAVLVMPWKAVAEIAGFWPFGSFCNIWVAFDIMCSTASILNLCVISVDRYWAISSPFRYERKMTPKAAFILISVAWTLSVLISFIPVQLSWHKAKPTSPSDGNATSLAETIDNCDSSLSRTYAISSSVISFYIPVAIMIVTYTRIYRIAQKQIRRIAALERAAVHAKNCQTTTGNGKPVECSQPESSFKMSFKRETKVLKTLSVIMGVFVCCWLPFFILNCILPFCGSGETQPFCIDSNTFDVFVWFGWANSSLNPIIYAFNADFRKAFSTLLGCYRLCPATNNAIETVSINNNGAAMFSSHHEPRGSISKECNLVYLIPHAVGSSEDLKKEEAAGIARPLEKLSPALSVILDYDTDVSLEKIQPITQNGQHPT

T1 sequence (P61169 whole entry): as the sequence (P61169 whole entry) above

Row | Compound | Ratio Ki [1] | Ki (D(2) dopamine receptor [2]) | EC50 (D(2) dopamine receptor [3]) | Efficacy [4] | Ki (D(1A) dopamine receptor)
1 | CCCN1CCc2cc(-c3ccccc3)cc3c2[C@H]1Cc1ccc(O)c(O)c1-3 | 3.5 | 192 nM | 577 nM | 100% | 669 nM
2 | CCCN1CCc2cc(C)cc3c2[C@H]1Cc1ccc(O)c(O)c1-3 | 30 | 9.2 nM | 40 nM | 65% | 278 nM
3 | CN1CCc2cc(-c3ccccc3)cc3c2[C@H]1Cc1ccc(O)c(O)c1-3 | 7.5 |  | 23 nM |  | 88 nM
4 | CCCN1CCc2cc(-c3ccc(O)cc3)cc3c2[C@H]1Cc1ccc(O)c(O)c1-3 | 47 | 2 nM | 12 nM | 99% | 94 nM
5 | CCN1CCc2cc(C)cc3c2[C@H]1Cc1ccc(O)c(O)c1-3 | 12 | 115 nM | 480 nM | 112% | 1340 nM
6 | Cc1cc2c3c(c1)-c1c(ccc(O)c1O)C[C@H]3N(C)CC2 |  |  | 43 nM |  | 
7 | CCN1CCc2cc(-c3ccc(O)cc3)cc3c2[C@H]1Cc1ccc(O)c(O)c1-3 | 83 | 1.5 nM | 8.7 nM | 112% | 124 nM
8 | CN1CCc2cccc3c2[C@H]1Cc1ccc(O)c(O)c1-3 |  |  |  | 58% | 
9 | CN1CCc2cc(-c3ccc(O)cc3)cc3c2[C@H]1Cc1ccc(O)c(O)c1-3 | 182 |  | 8.5 nM |  | 755 nM
10 | CCN1CCc2cc(-c3ccccc3)cc3c2[C@H]1Cc1ccc(O)c(O)c1-3 | 2.2 | 14 nM | 51 nM | 72% | 31 nM
